Measurements published in ChEMBL document CHEMBL4680165, “β-Lactams with antiproliferative and antiapoptotic activity in breast and chemoresistant colon cancer cells” (Eur J Med Chem, 2020).

How the values were obtained:
[1] = test system: NCI/ADR-RES; assay: Antiproliferative activity against human NCI/ADR-RES cells assessed as cell growth inhibition; assay type: functional
Summary of the method: (§1)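 NCI 60 cell line screen. Five concentrations (100, 10, 1, 0.1 and 0.01 µM) with 48 h drug exposure. GI50 is the molar concentration giving 50% growth inhibition; TGI and LC50 were also derived.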

[2] = test system: A549; assay: Antiproliferative activity against human A549 cells assessed as cell growth inhibition; assay type: functional; summary of the method: as §1
[3] = test system: SR; assay: Antiproliferative activity against human SR cells assessed as cell growth inhibition; assay type: functional
Summary of the method: (§2)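 NCI60 cell line screen: cells exposed for 48 h to five concentrations (100, 10, 1, 0.1 and 0.01 µM). GI50 is the molar concentration giving 50% growth inhibition; TGI and LC50 were also determined.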

[4] = test system: TK-10; assay: Antiproliferative activity against human TK-10 cells assessed as cell growth inhibition; assay type: functional; summary of the method: as §2
[5] = test system: SNB-19; assay: Antiproliferative activity against human SNB-19 cells assessed as cell growth inhibition; assay type: functional; summary of the method: as §2
[6] = test system: KM12; assay: Antiproliferative activity against human KM12 cells assessed as cell growth inhibition; assay type: functional; summary of the method: as §1
[7] = test system: HCT-15; assay: Antiproliferative activity against human HCT-15 cells assessed as cell growth inhibition; assay type: functional; summary of the method: as §1
[8] = test system: MDA-MB-435; assay: Antiproliferative activity against human MDA-MB-435 cells assessed as cell growth inhibition; assay type: functional; summary of the method: as §1
[9] = test system: SF-295; assay: Antiproliferative activity against human SF295 cells assessed as cell growth inhibition; assay type: functional; summary of the method: as §1
[10] = test system: HCC 2998; assay: Antiproliferative activity against human HCC-2998 cells assessed as cell growth inhibition; assay type: functional; summary of the method: as §1
[11] = test system: 786-0; assay: Antiproliferative activity against human 786-0 cells assessed as cell growth inhibition; assay type: functional; summary of the method: as §1
[12] = test system: HOP-62; assay: Antiproliferative activity against human HOP-62 cells assessed as cell growth inhibition; assay type: functional; summary of the method: as §1
[13] = test system: IGROV-1; assay: Antiproliferative activity against human IGROV-1 cells assessed as cell growth inhibition; assay type: functional; summary of the method: as §1
[14] = test system: COLO 205; assay: Antiproliferative activity against human COLO 205 cells assessed as cell growth inhibition; assay type: functional; summary of the method: as §1
[15] = test system: T47D; assay: Antiproliferative activity against human T47D cells assessed as cell growth inhibition; assay type: functional; summary of the method: as §2
[16] = test system: NCI-H226; assay: Antiproliferative activity against human NCI-H226 cells assessed as cell growth inhibition; assay type: functional; summary of the method: as §1
[17] = test system: SF-539; assay: Antiproliferative activity against human SF539 cells assessed as cell growth inhibition; assay type: functional; summary of the method: as §2
[18] = test system: UO-31; assay: Antiproliferative activity against human UO-31 cells assessed as cell growth inhibition; assay type: functional; summary of the method: as §2
[19] = test system: OVCAR-5; assay: Antiproliferative activity against human OVCAR-5 cells assessed as cell growth inhibition; assay type: functional; summary of the method: as §1
[20] = Antiproliferative activity against human NCI-H332M cells assessed as cell growth inhibition; assay type: functional; summary of the method: as §1
[21] = test system: U-251; assay: Antiproliferative activity against human U251 cells assessed as cell growth inhibition; assay type: functional; summary of the method: as §2
[22] = test system: LOX IMVI; assay: Antiproliferative activity against human LOX IMVI cells assessed as cell growth inhibition; assay type: functional; summary of the method: as §1
[23] = test system: MDA-MB-231; assay: Antiproliferative activity against human MDA-MB-231 cells assessed as cell growth inhibition; assay type: functional; summary of the method: as §1
[24] = test system: NCI-H522; assay: Antiproliferative activity against human […] cells assessed as cell growth inhibition; assay type: functional; summary of the method: as §1
[25] = test system: CAKI-1; assay: Antiproliferative activity against human […] cells assessed as cell growth inhibition; assay type: functional; summary of the method: as §1
[26] = test system: Malme-3M; assay: Antiproliferative activity against human Malme-3M cells assessed as cell growth inhibition; assay type: functional; summary of the method: as §1
[27] = test system: SK-OV-3; assay: Antiproliferative activity against human SK-OV-3 cells assessed as cell growth inhibition; assay type: functional; summary of the method: as §2
[28] = test system: SW-620; assay: Antiproliferative activity against human SW-620 cells assessed as cell growth inhibition; assay type: functional; summary of the method: as §2
[29] = test system: SN12C; assay: Antiproliferative activity against human SN12C cells assessed as cell growth inhibition; assay type: functional; summary of the method: as §2
[30] = test system: ACHN; assay: Antiproliferative activity against human ACHN cells assessed as cell growth inhibition; assay type: functional; summary of the method: as §1
[31] = test system: MCF7; assay: Antiproliferative activity against human MCF7 cells assessed as cell growth inhibition; assay type: functional; summary of the method: as §1
[32] = test system: NCI-H23; assay: Antiproliferative activity against human NCI-H23 cells assessed as cell growth inhibition; assay type: functional; summary of the method: as §1
[33] = test system: K562; assay: Antiproliferative activity against human K-562 cells assessed as cell growth inhibition; assay type: functional; summary of the method: as §1
[34] = test system: MOLT-4; assay: Antiproliferative activity against human MOLT-4 cells assessed as cell growth inhibition; assay type: functional; summary of the method: as §1
[35] = test system: A498; assay: Antiproliferative activity against human A498 cells assessed as cell growth inhibition; assay type: functional; summary of the method: as §1
[36] = test system: MCF7; assay: Antiproliferative activity against human MCF7 cells assessed as reduction in cell viability after 72 hrs by alamar blue assay; assay type: functional, cell-based; details: MCF7, 72 h
Summary of the method: (§3)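 Cells seeded at 5 x 10^3/well (MCF-7) or 1 x 10^4/well (HT-29, HEK-293T) and treated after 24 h with serial dilutions (0.001-100 µM) in 1% v/v ethanol vehicle. Alamar Blue 10% v/v added at 72 h, then 3-5 h at 37 °C in the dark; fluorescence ex 530/em 590 nm. Viability relative to vehicle; IC50 from dose-response curves; mean of three experiments in triplicate.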

[37] = test system: UDP-glucuronosyltransferases (UGTs); assay: Metabolic stability in human liver microsomes assessed as UGT-mediated N-glucuronidation by measuring half life at 3 uM measured up to 45 mins by LC-MS/MS analysis; assay type: ADME; details: microsomes, 0.75 h, 3 µM
Summary of the method: (§4)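 Pooled human liver microsomes (0.5 mg/mL protein final) with alamethicin (25 µg/mg) in 0.1 M phosphate pH 7.4, compound 3 µM final (0.25% DMSO), preincubated 37 °C. Reaction started with UDPGA (1 mM final). Sampled at 0, 5, 15, 30, 45 min into methanol, analysed by LC-MS/MS. Minus-UDPGA control run 45 min. Single incubations; t½ and CLint taken from the elimination rate constant.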

[38] = test system: SK-MEL-28; assay: Antiproliferative activity against human SK-MEL-28 cells assessed as cell growth inhibition; assay type: functional; summary of the method: as §2
[39] = Selectivity index, ratio of IC50 for human MCF7 cells to IC50 for human HT-29 cells assessed as reduction in cell viability after 72 hrs by alamar blue assay; assay type: functional
[40] = test system: BT-549; assay: Antiproliferative activity against human BT-549 cells assessed as cell growth inhibition; assay type: functional; summary of the method: as §1
[41] = test system: NCI-H460; assay: Antiproliferative activity against human NCI-H460 cells assessed as cell growth inhibition; assay type: functional; summary of the method: as §1
[42] = test system: HL-60; assay: Antiproliferative activity against human HL60 cells assessed as cell growth inhibition; assay type: functional; summary of the method: as §1
[43] = test system: SNB-75; assay: Antiproliferative activity against human SNB-75 cells assessed as cell growth inhibition; assay type: functional; summary of the method: as §2
[44] = test system: OVCAR-3; assay: Antiproliferative activity against human OVCAR-3 cells assessed as cell growth inhibition; assay type: functional; summary of the method: as §1
[45] = test system: EKVX; assay: Antiproliferative activity against human EKVX cells assessed as cell growth inhibition; assay type: functional; summary of the method: as §1
[46] = test system: HT-29; assay: Antiproliferative activity against human HT-29 cells assessed as cell growth inhibition; assay type: functional; summary of the method: as §1
[47] = test system: Hs-578T; assay: Antiproliferative activity against human Hs-578T cells assessed as cell growth inhibition; assay type: functional; summary of the method: as §1
[48] = test system: UDP-glucuronosyltransferases (UGTs); assay: Metabolic stability in human liver microsomes assessed as UGT-mediated N-glucuronidation by measuring intrinsic clearance at 3 uM measured up to 45 mins by LC-MS/MS analysis; assay type: ADME; details: microsomes, 0.75 h, 3 µM; summary of the method: as §4
[49] = test system: PC-3; assay: Antiproliferative activity against human PC-3 cells assessed as cell growth inhibition; assay type: functional; summary of the method: as §1
[50] = test system: SF-268; assay: Antiproliferative activity against human SF-268 cells assessed as cell growth inhibition; assay type: functional; summary of the method: as §1
[51] = test system: CCRF-CEM; assay: Antiproliferative activity against human CCRF-CEM cells assessed as cell growth inhibition; assay type: functional; summary of the method: as §1
[52] = test system: OVCAR-4; assay: Antiproliferative activity against human OVCAR-4 cells assessed as cell growth inhibition; assay type: functional; summary of the method: as §1
[53] = test system: HT-29; assay: Antiproliferative activity against human HT-29 cells assessed as reduction in cell viability after 72 hrs by alamar blue assay; assay type: functional, cell-based; details: HT-29, 72 h; summary of the method: as §3
[54] = test system: HCT-116; assay: Antiproliferative activity against human HCT-116 cells assessed as cell growth inhibition; assay type: functional; summary of the method: as §1
[55] = test system: MDA-MB-468; assay: Antiproliferative activity against human MDA-MB-468 cells assessed as cell growth inhibition; assay type: functional; summary of the method: as §1
[56] = test system: RPMI-8226; assay: Antiproliferative activity against human RPMI-8226 cells assessed as cell growth inhibition; assay type: functional; summary of the method: as §1
[57] = test system: M14; assay: Antiproliferative activity against human M14 cells assessed as cell growth inhibition; assay type: functional; summary of the method: as §1
[58] = test system: SK-MEL-5; assay: Antiproliferative activity against human SK-MEL-5 cells assessed as cell growth inhibition; assay type: functional; summary of the method: as §2
[59] = test system: OVCAR-8; assay: Antiproliferative activity against human OVCAR-8 cells assessed as cell growth inhibition; assay type: functional; summary of the method: as §1
[60] = test system: UACC-62; assay: Antiproliferative activity against human UACC-62 cells assessed as cell growth inhibition; assay type: functional; summary of the method: as §2
[61] = test system: SK-MEL-2; assay: Antiproliferative activity against human SK-MEL-2 cells assessed as cell growth inhibition; assay type: functional; summary of the method: as §2
[62] = test system: DU-145; assay: Antiproliferative activity against human DU-145 cells assessed as cell growth inhibition; assay type: functional; summary of the method: as §1
[63] = test system: HOP-92; assay: Antiproliferative activity against human HOP-92 cells assessed as cell growth inhibition; assay type: functional; summary of the method: as §1

GI50 [2]: 36.8 nM | GI50 [7]: 33.6 nM | GI50 [8]: 18.7 nM | GI50 [10]: 39.4 nM | GI50 [11]: 31.4 nM | GI50 [14]: 19.4 nM | GI50 [15]: > 100000 nM | GI50 [16]: 35 nM | GI50 [19]: 51.7 nM | GI50 [21]: 35.9 nM | GI50 [23]: 45.2 nM | GI50 [24]: 18.6 nM | GI50 [27]: 34.8 nM | GI50 [28]: 41.9 nM | GI50 [30]: 44 nM | GI50 [31]: 29.6 nM | GI50 [32]: 48.9 nM | GI50 [33]: 32.1 nM | GI50 [34]: 38.1 nM | IC50 [36]: 17 nM | t1/2 [37]: 23.5 h | GI50 [38]: 1370 nM | GI50 [40]: 26.6 nM | GI50 [41]: 34.4 nM | GI50 [42]: 22.3 nM | GI50 [44]: 28 nM | GI50 [46]: 26 nM | CLH [48]: 0.98 µL/min/mg | GI50 [49]: 40.3 nM | GI50 [51]: 36.1 nM | GI50 [52]: 87.1 nM | IC50 [53]: 9 nM | GI50 [54]: 32.4 nM | GI50 [55]: 28.7 nM | GI50 [56]: 41.3 nM | GI50 [58]: 27.1 nM | GI50 [59]: 34.4 nM | GI50 [61]: 35.4 nM | GI50 [62]: 35.4 nM
Structure (SMILES): COc1ccc([C@H]2[C@H](c3ccccc3)C(=O)N2c2cc(OC)c(OC)c(OC)c2)cc1F
GI50 [1]: 39.4 nM | GI50 [3]: 37.3 nM | GI50 [4]: 1680 nM | GI50 [5]: 49.9 nM | GI50 [6]: 33.1 nM | GI50 [9]: 29 nM | GI50 [12]: 37.9 nM | GI50 [13]: 42.8 nM | GI50 [17]: 23.4 nM | GI50 [18]: 77.1 nM | GI50 [20]: 68.7 nM | GI50 [22]: 29.6 nM | GI50 [25]: 33.2 nM | GI50 [26]: > 100000 nM | GI50 [29]: 56.1 nM | GI50 [35]: 27 nM | Ratio IC50 [39]: 1.88 | GI50 [43]: 31.4 nM | GI50 [45]: 77.6 nM | GI50 [47]: 43.4 nM | GI50 [50]: 44.3 nM | GI50 [57]: 22.6 nM | GI50 [60]: 54.3 nM | GI50 [63]: 2840 nM
